Assay [1] deals with Paracentrotus lividus. Put plainly: Antimitotic activity against Paracentrotus lividus embryo assessed as cleavage alteration after 2.5 to 6 hrs post fertilization by sea urchin embryo assay. The class given is functional. Summed up: (§1)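 Fertilized sea urchin eggs, cultured at room temperature in filtered seawater with paddle agitation (60 rpm), exposed 10-25 min post-fertilization (45-60 min before first cleavage) to 2-fold decreasing concentrations as a monolayer, up to 2000 embryos/mL. Stocks: 5 mM in 95% EtOH, or 5-20 mM in DMSO then 10-fold diluted in 95% EtOH. Cleavage scored microscopically 2.5-6 h post-fertilization. EC = threshold concentration causing cleavage alteration with death before hatching or full arrest.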

The subject of assay [2] is Paracentrotus lividus. The experiment in a line: Antimitotic activity against Paracentrotus lividus embryo assessed as cleavage arrest after 2.5 to 6 hrs post fertilization by sea urchin embryo assay. The format is functional. Summed up:
as §1

Assay [3] relates to Paracentrotus lividus. Put plainly: Antimitotic activity against Paracentrotus lividus embryo assessed as embryo spinning after 0.5 to 20 hrs post dose by sea urchin embryo assay. The class given is functional. A digest of the protocol: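 Free-swimming blastulae from the same culture treated just after hatching (9-12 h post-fertilization) in filtered seawater at room temperature. Final DMSO at most 0.05%, EtOH at most 1%. Tubulin destabilization scored microscopically as loss of forward movement, settling to the vessel bottom and rapid spinning about the animal-vegetal axis.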

The test system of assay [4] is Paracentrotus lividus. Put plainly: Antimitotic activity against Paracentrotus lividus embryo assessed as cleavage alteration up to 80 to 100 uM after 2.5 to 6 hrs post fertilization by sea urchin embryo assay. The class given is functional, organism-based. A digest of the protocol: (§2)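 Fertilized sea urchin eggs, treated 10-25 min after fertilization (45-60 min before first cleavage), exposed to 2-fold decreasing concentrations; monolayer in filtered seawater at room temperature, up to 2000 embryos/mL. Compounds from EtOH or DMSO stocks diluted in 95% EtOH; final DMSO ≤0.05%, EtOH ≤1%. Cleavage scored microscopically 2.5-6 h post-fertilization; EC = threshold concentration causing cleavage alteration with death before hatching or full mitotic arrest.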

The test system of assay [5] is Paracentrotus lividus. Put plainly: Antimitotic activity against Paracentrotus lividus embryo assessed as cleavage alteration up to 5 uM after 2.5 to 6 hrs post fertilization by sea urchin embryo assay. The class given is functional, organism-based. A digest of the protocol:
as §2

Activity calls are given as the source filed them.

As for `COc1ccc(/C=C(/C(=O)O)c2cc(OC)c(OC)c(OC)c2)cc1O`, the EC in the assay on Paracentrotus lividus [1], in the assay with Paracentrotus lividus [2] and with Paracentrotus lividus [3] was >11.2 µM throughout.
As for `COc1ccc(-c2nnc(-c3cc4c(c(OC)c3OC)OCO4)[nH]2)cc1O`, the EC in the assay with Paracentrotus lividus [1] is 4 µM; with Paracentrotus lividus [2], >4 µM; with Paracentrotus lividus [3], >4 µM.
Consider `COc1ccc(-c2nnc(-c3cc(OC)c4c(c3)OCO4)[nH]2)cc1O`, for which the values for the EC in the assay on Paracentrotus lividus [1], with Paracentrotus lividus [2] and in the assay with Paracentrotus lividus [3] were 2 µM, >4 µM and >5 µM, respectively.
For `C/C=C/c1cc(OC)c2c(c1)OCO2` [ISOMYRISTICIN], in that order: >5 µM, >5 µM and >5 µM.
Regarding `COc1ccc(-c2nc(-c3c(Cl)c(OC)c4c(c3OC)OCO4)no2)cc1O`, the EC in the assay with Paracentrotus lividus [1] and in the assay on Paracentrotus lividus [2] was >4 µM each time.
With `COc1ccc(/C=C\c2ccc3c(c2)OCCO3)cc1O`, the EC in the assay on Paracentrotus lividus [1] is 0.02 µM; with Paracentrotus lividus [2], 0.5 µM; with Paracentrotus lividus [3], 1 µM.
In the case of `COc1cccc(-c2nnc(-c3ccc(OC)c(OC)c3)o2)c1`, the results for the EC in the assay with Paracentrotus lividus [1], in the assay with Paracentrotus lividus [2] and in the assay on Paracentrotus lividus [3] were 0.05 µM, 4 µM and 2 µM, respectively.
For `C=CCc1cc(OC)c2c(c1OC)OCO2`, the result with Paracentrotus lividus [4] was inactive.
As for `COc1ccc(-c2nnc(-c3cc(OC)c4c(c3OC)OCO4)[nH]2)cc1O`, the EC with Paracentrotus lividus [1], in the assay with Paracentrotus lividus [2] and in the assay with Paracentrotus lividus [3] was >4 µM in each case.
As for `COc1cc(/C=C/c2cc(OC)c3c(c2OC)OCO3)ccc1O`, the EC was >4 µM in the assay on Paracentrotus lividus [1], >4 µM with Paracentrotus lividus [2] and >5 µM in the assay on Paracentrotus lividus [3].
As to `C=CCc1cc2c(c(OC)c1OC)OCO2`, in the assay with Paracentrotus lividus [4], the outcome was inactive.
In the case of `COc1ccc(/C=C/c2cc(OC)c(OC)c(OC)c2OC)cc1O`, the EC in the assay with Paracentrotus lividus [1] was 0.1 µM; with Paracentrotus lividus [2], 1 µM; in the assay with Paracentrotus lividus [3], 5 µM.
Regarding `COc1ccc(/C=C/c2cc(OC)c3c(c2)OCO3)cc1O`, the EC in the assay with Paracentrotus lividus [1] stood at 0.02 µM; in the assay with Paracentrotus lividus [2] it was 0.1 µM; in the assay on Paracentrotus lividus [3] it was 1 µM.
For the compound `C=CCc1cc(OC)c2c(c1)OCO2`, in the assay with Paracentrotus lividus [4], the outcome was inactive.
Take `COc1ccc(-c2nc(Cc3cc(OC)c4c(c3OC)OCO4)no2)cc1O`: the values for the EC in the assay with Paracentrotus lividus [1], in the assay on Paracentrotus lividus [2] and in the assay on Paracentrotus lividus [3] were 4 µM, >4 µM and >5 µM, respectively.
Regarding `COc1ccc(/C=C/c2cc3c(c(OC)c2OC)OCO3)cc1O`, the EC is 0.1 µM in the assay on Paracentrotus lividus [1], 4 µM in the assay with Paracentrotus lividus [2] and 5 µM in the assay with Paracentrotus lividus [3].
For `COc1ccc(-c2nnc(-c3cc(OC)c(OC)c(OC)c3)[nH]2)cc1O`, in that order: 4 µM, >4 µM and >4 µM.
For `COc1ccc(-c2nnc(-c3cc(OC)c(OC)c(OC)c3)o2)cc1O`, in that order: >4 µM, >4 µM and >4 µM.
For `COc1ccc(/C=C\c2cc3c(cc2OC)OCCO3)cc1O`, in that order: 0.02 µM, 0.2 µM and 1 µM.
Take `COc1ccc(/C=C/c2cc(OC)c3c(c2)OCCO3)cc1O`: the EC came to 0.02 µM in the assay with Paracentrotus lividus [1], 0.1 µM with Paracentrotus lividus [2] and 2 µM in the assay with Paracentrotus lividus [3].
For `COc1ccc(-c2nnc(-c3cc(OC)c4c(c3)OCO4)o2)cc1O`, in that order: 0.5 µM, 2 µM and >5 µM.
For `COc1cc(-c2nnc(-c3cc(OC)c4c(c3)OCO4)o2)cc(OC)c1OC`, in that order: 0.5 µM, 2 µM and >5 µM.
For `COc1ccc(-c2nc(-c3cc4c(c(OC)c3OC)OCO4)no2)cc1O`, in that order: >4 µM, >4 µM and >4 µM.
On to `COc1cc(-c2noc(-c3ccc4c(c3)OCO4)n2)cc(OC)c1OC`, for which the EC with Paracentrotus lividus [1], in the assay on Paracentrotus lividus [2] and in the assay on Paracentrotus lividus [3] was >4 µM throughout.
As to `COc1ccc(-c2nc(-c3cc(OC)c4c(c3OC)OCO4)no2)cc1O`, the EC in the assay with Paracentrotus lividus [1], with Paracentrotus lividus [2] and in the assay with Paracentrotus lividus [3] was >4 µM each time.
In the case of `COc1ccc(/C=C\c2cc(OC)c3c(c2)OCCO3)cc1O`, the values for the EC with Paracentrotus lividus [1], in the assay on Paracentrotus lividus [2] and with Paracentrotus lividus [3] were 0.002 µM, 0.01 µM and 0.05 µM, respectively.
For `COc1ccc(/C=C/c2ccc3c(c2)OCCO3)cc1O`, in that order: 0.1 µM, 1 µM and 2 µM.
The matching figures for `COc1ccc(/C=C\c2cc(OC)c(OC)c(OC)c2)cc1O` [COMBRETASTATIN A4]: 0.002 µM, 0.01 µM and 0.05 µM.
The matching figures for `COc1ccc(/C=C/c2cc(OC)c3c(c2OC)OCO3)cc1O`: 0.5 µM, 4 µM and 5 µM.
On to `COc1ccc(/C=C\c2cc(OC)c(OC)c(OC)c2)cc1OP(=O)([O-])[O-].[Na+].[Na+]` [FOSBRETABULIN DISODIUM], for which the EC was 0.005 µM in the assay with Paracentrotus lividus [1], 0.01 µM in the assay with Paracentrotus lividus [2] and 1 µM in the assay on Paracentrotus lividus [3].
The matching figures for `COc1ccc(/C=C\c2cc3c(c(OC)c2OC)OCO3)cc1O`: 0.01 µM, 0.2 µM and 0.5 µM.
Turning to `COc1ccc(/C=C\c2cc(OC)c3c(c2OC)OCO3)cc1O`, the EC is 0.02 µM with Paracentrotus lividus [1], 0.1 µM in the assay with Paracentrotus lividus [2] and 1 µM in the assay on Paracentrotus lividus [3].
For `C/C=C/c1cc(OC)c2c(c1OC)OCO2` [ISOAPIOL], in that order: 2 µM, 8 µM and >10 µM.
The matching figures for `C/C=C/c1cc2c(c(OC)c1OC)OCO2` [ISODILLAPIOL]: 20 µM, 80 µM and >100 µM.
For `COc1ccc(/C=C\c2cc(OC)c(OC)c(OC)c2OC)cc1O`, in that order: 0.02 µM, 0.1 µM and 1 µM.
Consider `COc1ccc(/C=C/c2cc3c(cc2OC)OCCO3)cc1O`, for which the EC in the assay with Paracentrotus lividus [1] is 0.1 µM; with Paracentrotus lividus [2], 2 µM; with Paracentrotus lividus [3] it was >5 µM.
As for `C/C=C/c1cc(OC)c(OC)c(OC)c1OC`, in the assay on Paracentrotus lividus [5], the outcome was inactive.
For the compound `COc1ccc(-c2nnc(-c3cccc(F)c3)o2)cc1OC`, the EC is 1 µM in the assay with Paracentrotus lividus [1], >4 µM with Paracentrotus lividus [2] and >5 µM in the assay with Paracentrotus lividus [3].
The matching figures for `COc1ccc(-c2nc(-c3cc(OC)c4c(c3)OCO4)no2)cc1O`: 4 µM, >4 µM and >4 µM.
For `COc1ccc(-c2nnc(-c3ccc(OC)c(OC)c3)o2)cc1OC`, in that order: 0.5 µM, 10 µM and 5 µM.
The matching figures for `COc1ccc(/C=C\c2cc(OC)c3c(c2)OCO3)cc1O` [Combretastatin A-2]: 0.002 µM, 0.01 µM and 0.05 µM.
